Legend:
[1] = target: T1, Amine oxidase [flavin-containing] B (Bos taurus, UniProt P56560); experiment: Ratio of catalytic constant and Michaelis-Menten constant for MAO-B.; conditions: cattle
T1 sequence (P56560 whole entry): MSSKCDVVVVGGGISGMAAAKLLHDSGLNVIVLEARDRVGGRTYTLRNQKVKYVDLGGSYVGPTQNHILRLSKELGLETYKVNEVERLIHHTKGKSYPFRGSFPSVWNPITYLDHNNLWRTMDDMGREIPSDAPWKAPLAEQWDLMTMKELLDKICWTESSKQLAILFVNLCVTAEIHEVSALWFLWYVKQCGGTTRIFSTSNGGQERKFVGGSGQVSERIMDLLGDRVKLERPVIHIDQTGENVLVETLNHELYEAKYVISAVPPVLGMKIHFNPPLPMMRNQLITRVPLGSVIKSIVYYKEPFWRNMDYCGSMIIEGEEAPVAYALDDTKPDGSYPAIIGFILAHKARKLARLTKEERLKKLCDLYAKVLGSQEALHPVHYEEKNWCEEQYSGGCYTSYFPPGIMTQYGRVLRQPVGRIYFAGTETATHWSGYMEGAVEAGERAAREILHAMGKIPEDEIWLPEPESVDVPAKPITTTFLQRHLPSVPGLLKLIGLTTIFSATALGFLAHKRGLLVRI
Method in brief: (§1)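 MAO-B at 0.08 μM final; activity was calibrated with MPTP at 30 °C and the preparation was stored at –15 °C. Substrate range 100–2000 μM in 100 mM sodium phosphate pH 7.4, with spectrophotometric initial oxidation rates. KM and kcat derived from double-reciprocal plots, and kcat/KM calculated from them.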

[2] = target: T2, Amine oxidase [flavin-containing] A (Homo sapiens, UniProt P21397); experiment: Kinetic value evaluated as catalyzed oxidation (kcat).
T2 sequence (P21397 whole entry): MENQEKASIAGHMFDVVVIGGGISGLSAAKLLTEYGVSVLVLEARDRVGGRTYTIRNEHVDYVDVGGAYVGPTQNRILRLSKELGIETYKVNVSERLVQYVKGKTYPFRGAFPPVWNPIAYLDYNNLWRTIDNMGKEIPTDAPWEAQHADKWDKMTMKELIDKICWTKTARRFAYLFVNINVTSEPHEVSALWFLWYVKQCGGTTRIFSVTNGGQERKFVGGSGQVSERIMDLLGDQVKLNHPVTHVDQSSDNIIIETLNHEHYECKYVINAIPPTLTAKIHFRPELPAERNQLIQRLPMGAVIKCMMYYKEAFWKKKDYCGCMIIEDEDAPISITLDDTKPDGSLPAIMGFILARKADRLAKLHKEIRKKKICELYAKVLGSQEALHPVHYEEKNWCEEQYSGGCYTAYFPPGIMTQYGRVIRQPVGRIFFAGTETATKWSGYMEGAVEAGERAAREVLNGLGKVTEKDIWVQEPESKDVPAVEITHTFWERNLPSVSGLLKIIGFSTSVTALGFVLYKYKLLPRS
Method in brief: (§2)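 kcat from initial oxidation rates, read by spectrophotometer, with test compounds at 100–2000 μM final in 100 mM sodium phosphate pH 7.4, using 0.16 μM MAO-A or 0.08 μM MAO-B. kcat and KM came from double-reciprocal plots. Repeat determinations were made on selected substrates at different times.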

[3] = target: T2, Amine oxidase [flavin-containing] A; experiment: Michaelis-Menten constant for Monoamine oxidase A-catalyzed oxidation (KM).
Method in brief: (§3)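 MAO-A at 0.16 μM final, raised to 0.32 μM for one slowly oxidized substrate. The MAO-A preparation was diluted with 3 volumes of phosphate buffer just before use, and its activity was re-checked bimonthly with kynuramine at 30 °C. Substrates at 100–2000 μM in 100 mM sodium phosphate pH 7.4; initial rates by spectrophotometry. kcat and KM from double-reciprocal plots; kcat/KM as their ratio.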

[4] = target: T2, Amine oxidase [flavin-containing] A; experiment: Ratio of catalytic constant and Michaelis-Menten constant for MAO-A.; method in brief: as §3
[5] = target: T1, Amine oxidase [flavin-containing] B; experiment: (§4) Michaelis-Menten constant for Monoamine oxidase B catalyzed oxidation (KM).; conditions: cattle; method in brief: as §1
[6] = target: T1, Amine oxidase [flavin-containing] B; experiment: Kinetic value evaluated as catalyzed oxidation rate (kcat).; conditions: cattle; method in brief: as §2
[7] = target: T3, Monoamine oxidase A (amine oxidase [flavin-containing] A) (Homo sapiens, UniProt P21397); experiment: Michaelis-Menten constant for Monoamine oxidase A catalyzed oxidation (Km)
T3 sequence (P21397 whole entry): T2 sequence (P21397 whole entry)
Method in brief: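 MAO-A preparation, viscous, diluted with 3 volumes of phosphate buffer just before use; activity standardised with kynuramine at 30 °C. Substrates as oxalate salts at 100–2000 μM final in 100 mM sodium phosphate, pH 7.4, with 0.16 μM MAO-A. Initial oxidation rates were followed spectrophotometrically, and Km came from double-reciprocal plots.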

[8] = target: T4, Monoamine oxidase B (amine oxidase [flavin-containing] B) (Bos taurus, UniProt P56560); experiment: as §4; conditions: cattle; method in brief: as §1
T4 sequence (P56560 whole entry): T1 sequence (P56560 whole entry)

Row | k cat/Km [1] [M⁻¹ s⁻¹] | k cat [2] [s⁻¹] | Km [3] [µM] | k cat/Km [4] [M⁻¹ s⁻¹] | Km [5] [µM] | k cat [6] [s⁻¹] | Structure (SMILES) | Km [7] [µM] | Km [8] [µM]
1 | 6050 | 2.88 | 101 | 28500 | 284 | 1.72 | CN1CC=C(Oc2ccc(-c3ccccc3)cc2)CC1 |  | 
2 | 69180 | 2.17 | 55 | 39320 | 58 | 4.02 | CN1CC=C(Oc2ccccc2)CC1 |  | 

Row | Structure (SMILES) | k cat/Km [1] [M⁻¹ s⁻¹] | k cat [2] [s⁻¹] | Km [3] [µM] | k cat/Km [4] [M⁻¹ s⁻¹] | Km [5] [µM] | k cat [6] [s⁻¹] | Km [7] [µM] | Km [8] [µM]
3 | CN1CC=C(c2ccccc2)CC1 | 23850 | 0.517 |  | 783 |  | 4.55 | 654 | 191
